Assay results taken from the M2OR odorant receptor database.

Legend:
Settings in all cases: stereoisomer not certain
[1] = target: T1, OR10G2 (Homo sapiens) (UniProt Q8NGC3)
T1 sequence (whole entry): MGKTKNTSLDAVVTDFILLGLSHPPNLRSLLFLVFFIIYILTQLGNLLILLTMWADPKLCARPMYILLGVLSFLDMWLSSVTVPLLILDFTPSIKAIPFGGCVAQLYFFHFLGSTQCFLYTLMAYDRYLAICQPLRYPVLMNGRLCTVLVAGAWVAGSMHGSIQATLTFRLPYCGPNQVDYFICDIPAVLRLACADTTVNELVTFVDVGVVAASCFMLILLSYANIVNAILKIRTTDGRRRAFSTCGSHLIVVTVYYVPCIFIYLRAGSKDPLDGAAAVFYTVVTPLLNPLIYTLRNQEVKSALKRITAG
In short: (§1)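 Each entry records the cell line, G-protein, co-transfected protein and tags used. Methods varied with the source, often transient luciferase assays in mammalian cell lines. A receptor–molecule pair is called responsive (active) if the original authors judged its signal statistically different from baseline and non-responsive (inactive) otherwise.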

[2] = target: T2, OR10G3 (Homo sapiens) (UniProt Q8NGC4)
T2 sequence (whole entry): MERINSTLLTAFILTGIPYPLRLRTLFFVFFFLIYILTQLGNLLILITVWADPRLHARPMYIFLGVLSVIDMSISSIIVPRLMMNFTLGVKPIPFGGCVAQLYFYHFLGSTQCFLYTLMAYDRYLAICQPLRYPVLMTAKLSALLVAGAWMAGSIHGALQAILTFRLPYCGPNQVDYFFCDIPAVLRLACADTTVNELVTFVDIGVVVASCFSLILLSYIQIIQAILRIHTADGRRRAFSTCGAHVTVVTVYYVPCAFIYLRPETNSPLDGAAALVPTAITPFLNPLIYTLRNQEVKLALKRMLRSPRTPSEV
In short: as §1

[3] = target: T3, OR10G4 (Homo sapiens) (UniProt Q8NGN3)
T3 sequence (whole entry): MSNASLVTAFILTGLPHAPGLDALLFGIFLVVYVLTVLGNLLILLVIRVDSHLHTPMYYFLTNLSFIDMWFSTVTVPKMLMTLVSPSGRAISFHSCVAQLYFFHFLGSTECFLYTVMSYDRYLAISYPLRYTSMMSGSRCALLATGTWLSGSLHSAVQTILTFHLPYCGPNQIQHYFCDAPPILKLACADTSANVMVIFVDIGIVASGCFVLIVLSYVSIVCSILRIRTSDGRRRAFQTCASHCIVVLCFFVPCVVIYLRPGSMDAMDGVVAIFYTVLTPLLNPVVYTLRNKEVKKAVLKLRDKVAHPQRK
In short: as §1

[4] = target: T4, OR10G6 (Homo sapiens) (UniProt Q8NH81)
T4 sequence (whole entry): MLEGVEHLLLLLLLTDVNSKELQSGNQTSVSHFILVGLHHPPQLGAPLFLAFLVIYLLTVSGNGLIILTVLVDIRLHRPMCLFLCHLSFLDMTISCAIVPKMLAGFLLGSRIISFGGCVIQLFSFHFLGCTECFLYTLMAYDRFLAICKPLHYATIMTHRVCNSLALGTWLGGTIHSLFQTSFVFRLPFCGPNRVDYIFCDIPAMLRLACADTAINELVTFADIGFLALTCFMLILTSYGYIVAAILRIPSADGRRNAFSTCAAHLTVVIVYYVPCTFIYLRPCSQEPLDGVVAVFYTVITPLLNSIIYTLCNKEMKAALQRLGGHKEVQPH
In short: as §1

[5] = target: T5, OR10G7 (Homo sapiens) (UniProt Q8NGN6)
T5 sequence (whole entry): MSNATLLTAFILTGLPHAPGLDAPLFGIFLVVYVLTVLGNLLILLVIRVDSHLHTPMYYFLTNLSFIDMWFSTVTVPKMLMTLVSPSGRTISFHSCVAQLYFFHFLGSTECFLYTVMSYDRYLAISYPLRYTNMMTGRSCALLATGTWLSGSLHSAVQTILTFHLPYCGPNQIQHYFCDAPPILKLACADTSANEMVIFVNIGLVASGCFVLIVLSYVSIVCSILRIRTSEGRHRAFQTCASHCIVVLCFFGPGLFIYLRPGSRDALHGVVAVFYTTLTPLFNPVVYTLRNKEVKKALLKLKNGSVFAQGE
In short: as §1

[6] = target: T6, OR10G8 (Homo sapiens) (UniProt Q8NGN5)
T6 sequence (whole entry): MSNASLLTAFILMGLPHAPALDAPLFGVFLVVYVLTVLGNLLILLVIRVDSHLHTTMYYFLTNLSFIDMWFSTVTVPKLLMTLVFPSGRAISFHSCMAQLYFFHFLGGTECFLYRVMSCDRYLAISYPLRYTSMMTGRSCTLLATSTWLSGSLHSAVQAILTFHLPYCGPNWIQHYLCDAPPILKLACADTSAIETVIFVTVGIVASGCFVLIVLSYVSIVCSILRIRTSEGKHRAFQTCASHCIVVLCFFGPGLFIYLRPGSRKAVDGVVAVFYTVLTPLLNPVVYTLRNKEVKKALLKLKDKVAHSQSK
In short: as §1

[7] = target: T7, OR10G9 (Homo sapiens) (UniProt Q8NGN4)
T7 sequence (whole entry): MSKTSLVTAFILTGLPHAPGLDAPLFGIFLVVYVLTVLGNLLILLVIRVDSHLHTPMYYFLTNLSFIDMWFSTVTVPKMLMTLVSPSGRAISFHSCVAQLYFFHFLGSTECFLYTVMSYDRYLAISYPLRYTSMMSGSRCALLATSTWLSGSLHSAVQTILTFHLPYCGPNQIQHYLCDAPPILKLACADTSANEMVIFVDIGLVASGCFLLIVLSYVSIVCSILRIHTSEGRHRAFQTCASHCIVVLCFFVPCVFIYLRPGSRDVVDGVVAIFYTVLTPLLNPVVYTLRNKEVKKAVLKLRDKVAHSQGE
In short: as §1

[8] = target: T8, OR10H1 (Homo sapiens) (UniProt Q9Y4A9)
T8 sequence (whole entry): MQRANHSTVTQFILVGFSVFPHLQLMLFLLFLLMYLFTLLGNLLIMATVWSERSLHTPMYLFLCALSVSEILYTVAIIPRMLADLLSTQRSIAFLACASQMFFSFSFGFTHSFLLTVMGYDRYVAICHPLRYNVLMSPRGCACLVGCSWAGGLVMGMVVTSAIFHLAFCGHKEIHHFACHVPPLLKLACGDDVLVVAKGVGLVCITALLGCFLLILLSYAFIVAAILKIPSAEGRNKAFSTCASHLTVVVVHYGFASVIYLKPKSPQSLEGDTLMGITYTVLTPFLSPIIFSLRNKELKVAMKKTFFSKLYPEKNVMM
In short: as §1

[9] = target: T9, OR10H2 (Homo sapiens) (UniProt O60403)
T9 sequence (whole entry): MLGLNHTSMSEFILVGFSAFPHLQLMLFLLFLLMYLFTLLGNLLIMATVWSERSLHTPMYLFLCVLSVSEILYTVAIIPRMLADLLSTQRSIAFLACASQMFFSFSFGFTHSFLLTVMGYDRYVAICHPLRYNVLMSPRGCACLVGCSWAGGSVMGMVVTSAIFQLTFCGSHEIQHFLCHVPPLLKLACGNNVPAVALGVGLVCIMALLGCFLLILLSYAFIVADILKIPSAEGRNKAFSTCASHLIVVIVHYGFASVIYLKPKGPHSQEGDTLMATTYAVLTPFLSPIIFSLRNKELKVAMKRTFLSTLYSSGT
In short: as §1

Measured: odorant receptor agonist call

CCCCC(S)C(C)CO (centres undefined)
inactive: all assays above
